Measured values as given in ChEMBL document CHEMBL3272226, “Synthesis and dopaminergic activity of (+/-)-, (+)-, and (-)-2-dipropylamino-5-hydroxy-1,2,3,4-tetrahydronaphthalene” (1976).
Activity calls are given as the source filed them. The calls are words filed in the database; no cut-off is given here.

How the values were obtained:
[1] = system: Rattus norvegicus; test: Dopaminergic activity in sc dosed Sprague-Dawley rat assessed as induction of stereotyped behavior administered for 30 to 50 mins; assay type: functional; details: for minimal effective dose: Rattus norvegicus, Sprague-Dawley, sc, read-out: MED
Outline: (§1)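 Sprague-Dawley male rats, three per dose, dosed sc with HCl or HI salts in saline (doses as free base); minimum dose inducing stereotyped behavior lasting 30-50 min determined.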

[2] = system: Canis familiaris; test: Dopaminergic activity in dog assessed as induction of emesis administered intramuscularly measured up to 20 hrs; assay type: functional, Canis lupus familiaris; details: for minimal effective dose: Canis lupus familiaris, im, 20 h, read-out: MED
Outline: (§2)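 Dogs, three to five per dose, given im injection of test solutions (HCl or HI salts dissolved in saline, doses as free base); minimum emetic dose determined.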

[3] = system: Canis familiaris; test: Dopaminergic activity in (+)-6-(dipropylamino)-5,6,7,8-tetrahydronaphthalen-1-ol-pretreated dog assessed as induction of emesis administered intramuscularly measured up to 20 hrs; assay type: functional, organism-based; details: Canis lupus familiaris; outline: as §2
[4] = system: Rattus norvegicus; test: Dopaminergic activity in (+)-6-(dipropylamino)-5,6,7,8-tetrahydronaphthalen-1-ol-pretreated sc dosed Sprague-Dawley rat assessed as induction of stereotyped behavior administered for 30 to 50 mins; assay type: functional, organism-based; outline: as §1

CCCN(CCC)C1CCc2ccc(O)cc2C1 (racemic)
minimal effective dose [1]: 23 mg/kg | minimal effective dose [2]: 0.013 mg/kg

CCCN(CCC)C1CCc2c(O)cccc2C1 (racemic) [5-OH-DPAT]
MED [1]: 0.09 mg/kg | MED [2]: 0.004 mg/kg

CCCN(CCC)C1CCc2c(O)cccc2C1 (single isomer, unassigned; (-))
Activity [3]: Active | Activity [4]: Active

CN1CCc2cccc3c2[C@H]1Cc1ccc(O)c(O)c1-3
Activity [3]: Active | Activity [4]: Active

CCCN(CCC)C1CCc2c(O)cccc2C1 (single isomer, unassigned; (-)) [5-OH-DPAT]
MED [1]: 0.05 mg/kg | MED [2]: 0.002 mg/kg

CCCN(CCC)C1CCc2cc(O)ccc2C1 (racemic)
minimal effective dose [1]: 13 mg/kg | minimal effective dose [2]: 0.036 mg/kg

CCCN(CCC)C1CCc2c(O)cccc2C1 (single isomer, unassigned; (+)) [5-OH-DPAT]
MED [1]: >1.8 mg/kg | MED [2]: >0.08 mg/kg
